What is called IC50 is the midpoint of a concentration-inhibition curve. Broadly, the ED50 is the dose at which the effect has come halfway, by size or by number of responders. High values mean weaker potency, low ones greater potency. One may read the Ki as a measure of affinity in units of concentration, obtained from inhibition or displacement. A lower Ki goes with a stronger hold on the target.

The values that follow come from ChEMBL document CHEMBL1132611, “Novel, potent, and selective phosphodiesterase-4 inhibitors as antiasthmatic agents: synthesis and biological activities of a series of 1-pyridylnaphthalene derivatives” (J Med Chem, 1999).

Each structure is given as a SMILES string.

The test system of assay [1] is Cavia porcellus. Briefly: Inhibition of antigen-induced bronchoconstriction in guinea pigs 0.3 mg/kg intravenous dose. Format: functional. Put shortly: (§1)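 Male Hartley guinea pigs were passively sensitised with iv rabbit anti-ovalbumin antiserum and challenged with ovalbumin 30 µg/kg iv 20–28 h later. Animals were under α-chloralose anaesthesia, ventilated, and paralysed with gallamine. Overflow volume was measured by Konzett–Rössler and expressed as a percentage of the maximum. Compound was given iv 2 min before challenge. ED50 came from the dose–inhibition curve with 95% confidence limits.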

The next assay deals with Phosphodiesterase 1 (Homo sapiens, UniProt P54750+Q01064+Q14123). Briefly: Inhibition of Phosphodiesterase 1 of guinea pig cardiac ventricle. It counts as protein assay, Cavia porcellus. The following applies: target entry is the homologue from another species. Put shortly:
(§2)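 PDE1, 2 and 3 came from guinea pig cardiac ventricle and PDE4 and 5 from lung, separated by Resource-Q anion exchange on a sodium acetate gradient at pH 6.5. Assays used 1.0 µM [3H]cAMP or [3H]cGMP in 50 mM Tris-HCl pH 8.0, 5 mM MgCl2 and 4 mM 2-mercaptoethanol, for 30 min at 30 °C. Substrate hydrolysis was kept at or below 20%. Triplicates were run at 3–4 inhibitor levels, and IC50 was read graphically.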

The target of assay [2] is T1, Phosphodiesterase 4 (Homo sapiens, UniProt P27815+Q08499+Q07343+Q08493). Briefly: Inhibition of guinea pig lung Phosphodiesterase 4. It counts as protein assay, Cavia porcellus. The following applies: target entry is the homologue from another species. The essentials:
as §2

Assay [3] deals with Canis familiaris. Briefly: Emetic effect in dog at 1 mg/kg dose, iv. It counts as functional, Canis lupus familiaris.
Assay [4] deals with Cavia porcellus. Briefly: Change in guinea pig heart rate at 0.3 mg/kg intravenous dose. It counts as functional.
Assay [5] relates to Cavia porcellus. Briefly: Inhibition of antigen-induced bronchoconstriction in guinea pigs 0.1 mg/kg intravenous dose. It counts as functional. The essentials: as §1
The species entered for assay [6] is Cavia porcellus. Briefly: Inhibition of antigen-induced bronchoconstriction in guinea pigs (95% confidence). It counts as functional. Put shortly:
as §1

The test system of assay [7] is Canis familiaris. Briefly: Emetic effect in dog at 0.3 mg/kg dose, iv. Format: functional, Canis lupus familiaris.
The subject of assay [8] is Cavia porcellus. Briefly: Change in guinea pig heart rate at 0.03 mg/kg intravenous dose. Format: functional.
The target of assay [9] is T1, Phosphodiesterase 4. Briefly: (§3) Displacement of [3H]- rolipram binding to guinea pig brain. It counts as tissue-based, Cavia porcellus. The following applies: target entry is the homologue from another species. Put shortly:
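Guinea pig brain membranes were made by homogenising in 20 mM Tris-HCl pH 7.4 with 2 mM MgCl2 and 0.1 mM DTT, spun at 45000g, washed and stored at -80 °C. Competition used 3 nM [3H]-(±)-rolipram at 30 °C for 60 min in 25 mM Tris-HCl pH 7.4, 5 mM MgCl2 and 0.05 mM 5'-AMP. Bound ligand was separated by filtration and counted by scintillation.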

The species named for assay [10] is Cavia porcellus. Briefly: Inhibition of histamine-induced bronchoconstriction in guinea pigs (95% confidence). It counts as functional. Put shortly:
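Guinea pigs received intraduodenal compound, and bronchoconstriction was induced with histamine dihydrochloride 2 µg/kg iv. Pulmonary inflation pressure was recorded in ventilated, gallamine-paralysed animals. ED50 was taken from the dose–inhibition curve using at least three doses, with 95% confidence limits.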

Assay [11] relates to Cavia porcellus. Briefly: Inhibition of antigen-induced bronchoconstriction in guinea pigs at 0.03 mg/kg intravenous dose. Format: functional. The essentials: as §1
For assay [12], the target named is cGMP-dependent 3',5'-cyclic phosphodiesterase (Homo sapiens, UniProt O00408). Briefly: Inhibition of guinea pig cardiac ventricle Phosphodiesterase 2. Also noted: species or system Cavia porcellus. The following applies: target entry is the homologue from another species. The essentials: as §2
Chain of cGMP-dependent 3',5'-cyclic phosphodiesterase (O00408 whole entry): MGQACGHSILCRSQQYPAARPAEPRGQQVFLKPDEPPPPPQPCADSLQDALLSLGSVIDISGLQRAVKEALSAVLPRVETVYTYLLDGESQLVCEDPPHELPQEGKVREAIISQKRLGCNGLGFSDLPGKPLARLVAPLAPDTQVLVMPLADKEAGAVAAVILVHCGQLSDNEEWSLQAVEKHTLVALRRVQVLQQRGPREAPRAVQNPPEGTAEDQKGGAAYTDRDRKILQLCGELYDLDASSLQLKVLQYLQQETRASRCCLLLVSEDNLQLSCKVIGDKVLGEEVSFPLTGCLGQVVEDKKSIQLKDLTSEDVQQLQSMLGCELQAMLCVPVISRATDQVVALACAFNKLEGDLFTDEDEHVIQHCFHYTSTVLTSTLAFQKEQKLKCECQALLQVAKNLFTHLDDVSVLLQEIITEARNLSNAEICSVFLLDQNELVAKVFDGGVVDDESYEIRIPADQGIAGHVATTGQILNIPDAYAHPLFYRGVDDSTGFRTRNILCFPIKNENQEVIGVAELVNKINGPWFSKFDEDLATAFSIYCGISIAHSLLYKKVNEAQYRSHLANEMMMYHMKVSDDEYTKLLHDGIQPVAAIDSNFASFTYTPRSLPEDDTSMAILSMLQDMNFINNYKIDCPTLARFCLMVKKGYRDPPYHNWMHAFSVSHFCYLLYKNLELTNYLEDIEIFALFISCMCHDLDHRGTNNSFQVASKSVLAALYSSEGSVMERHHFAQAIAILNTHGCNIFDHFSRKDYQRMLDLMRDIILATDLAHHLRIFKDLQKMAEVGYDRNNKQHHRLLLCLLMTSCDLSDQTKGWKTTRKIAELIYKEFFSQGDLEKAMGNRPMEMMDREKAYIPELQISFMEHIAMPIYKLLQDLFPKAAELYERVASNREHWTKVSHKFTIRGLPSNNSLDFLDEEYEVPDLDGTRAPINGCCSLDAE
The test system of assay [13] is Cavia porcellus. Briefly: Change in guinea pig heart rate at 0.1 mg/kg intravenous dose. It counts as functional.
Assay [14] addresses T1, Phosphodiesterase 4. Briefly: Emetic effect in ferrets at peroral 30 mg/kg dose. It counts as functional, organism-based. Also noted: dose 30 mg/kg. The following applies: Mustela putorius furo; target entry is the homologue from another species.
Assay [15] addresses T1, Phosphodiesterase 4. Briefly: Emetic effect in ferrets at peroral 10 mg/kg. It counts as functional, organism-based. Also noted: dose 10 mg/kg. The following applies: Mustela putorius furo; target entry is the homologue from another species.
The target of a further assay is Phosphodiesterase 3 (Homo sapiens, UniProt Q14432+Q13370). Briefly: In vitro inhibition of Phosphodiesterase 3 activity from guinea pig cardiac ventricle. Format: protein assay, Cavia porcellus. The following applies: target entry is the homologue from another species. The essentials: as §2
Assay [16] concerns the target T1, Phosphodiesterase 4. Briefly: In vitro inhibition of Phosphodiesterase 4 from guinea pig lung. The following applies: target entry is the homologue from another species. Format: protein assay, Cavia porcellus.
The test system of assay [17] is Cavia porcellus. Briefly: Change in guinea pig heart rate at 0.01 mg/kg intravenous dose. It counts as functional.
Assay [18] concerns the target T1, Phosphodiesterase 4. Briefly: Emetic effect in ferrets at peroral 100 mg/kg. Format: functional, organism-based. Also noted: dose 100 mg/kg. The following applies: Mustela putorius furo; target entry is the homologue from another species.
For assay [19], the system named is Cavia porcellus. Briefly: Inhibition of antigen-induced bronchoconstriction in guinea pigs at 0.01 mg/kg intravenous dose. It counts as functional. Put shortly:
as §1

Assay [20] addresses T1, Phosphodiesterase 4. The assay is described as §3. It counts as tissue-based, Cavia porcellus. The following applies: target entry is the homologue from another species. The source holds these as a separate data set.
In assay [21] the test system is Cavia porcellus. Briefly: Inhibition of antigen-induced bronchoconstriction in guinea pigs at 1 mg/kg intravenous dose. Format: functional. The essentials:
as §1

Assay [22] has as its system Cavia porcellus. Briefly: Inhibition of antigen-induced bronchoconstriction in guinea pigs 3 mg/kg intravenous dose. It counts as functional. Put shortly:
as §1

In assay [23] the target is T1, Phosphodiesterase 4. Briefly: Emetic effect in ferrets at peroral 100 mg/kg dose. Format: functional, organism-based. Also noted: dose 100 mg/kg. The following applies: Mustela putorius furo; target entry is the homologue from another species.

Consider `CCOc1cc2cc(CO)c(CO)c(-c3ccnc(-n4nc(-c5cccnc5)c5ccccc5c4=O)c3)c2cc1OCC.Cl` [T-2585.HCL], for which the Reduction with Cavia porcellus [1] is given as 84%; in the assay on Cavia porcellus [5] it was 57%; in the assay with Cavia porcellus [11] it was 37%. The 50% inhibitory concentration (IC50) was 10000 nM on Phosphodiesterase 1, 0.13 nM at Phosphodiesterase 4 [2], 1300 nM in assay [12] and 1800 nM at Phosphodiesterase 3. Further, the Emesis with Canis familiaris [3] worked out at 4 vomiting/tested; in the assay on Canis familiaris [7] it was 8 vomiting/tested. In addition, the Heart rate with Cavia porcellus [4] was found to be 2 delta beats min-1; with Cavia porcellus [8], 4 delta beats min-1; in the assay on Cavia porcellus [13], 3 delta beats min-1. Further, the ED50 in the assay filed under Cavia porcellus [6] was 0.063 mg/kg; in the assay filed under Cavia porcellus [10] it was 0.033 mg/kg. Moreover, the Ki on Phosphodiesterase 4 [9] worked out at 2.6 nM. The Emesis (vomiting/tested) at Phosphodiesterase 4 [14] and on Phosphodiesterase 4 [15] was 4 each time.

Regarding `COc1cc2cc(CO)c(CO)c(-c3ccnc(-n4nc(-c5cccnc5)c5ccccc5c4=O)c3)c2cc1OC.Cl`, the values for the half-maximal inhibitory concentration (IC50) against Phosphodiesterase 1, at Phosphodiesterase 4 [16] and at Phosphodiesterase 3 were 2000 nM, 0.63 nM and 290 nM, respectively. Further, the Reduction in the assay on Cavia porcellus [5] stood at 73%; with Cavia porcellus [11], 61%; with Cavia porcellus [19] it was 34%. The 50% effective dose (ED50) in the assay filed under Cavia porcellus [6] was determined as 0.022 mg/kg; in the assay listed under Cavia porcellus [10], 1.1 mg/kg. Also, the Heart rate in the assay on Cavia porcellus [8] came to 3 delta beats min-1; in the assay on Cavia porcellus [17] it was 1 delta beats min-1; in the assay with Cavia porcellus [13], 1 delta beats min-1. This compound yielded a Ki on Phosphodiesterase 4 [9] of 3.5 nM. In addition, the Emesis (vomiting/tested) stood at 4 at Phosphodiesterase 4 [18], 4 at Phosphodiesterase 4 [14] and 6 at Phosphodiesterase 4 [15].

As to `COc1cc2cc(CO)c(CO)c(-c3ccnc(-n4c(=O)ccc5ccccc54)c3)c2cc1OC`, the results for the 50% inhibitory concentration (IC50) on Phosphodiesterase 1, against Phosphodiesterase 4 [16] and against Phosphodiesterase 3 were 2000 nM, 2.8 nM and 330 nM, respectively. Further, at Phosphodiesterase 4 [20], the Ki was 6.2 nM. The Reduction with Cavia porcellus [5] is 68%; in the assay with Cavia porcellus [11], -11%; in the assay with Cavia porcellus [21], 86%; with Cavia porcellus [22], 90%. The ED50 stood at 0.12 mg/kg in the assay filed under Cavia porcellus [6] and 0.4 mg/kg in the assay filed under Cavia porcellus [10]. Further, the Emesis (vomiting/tested) at Phosphodiesterase 4 [23] is 4.
